Test results reported in ChEMBL document CHEMBL4000205, “Synthesis and molecular modelling studies of phenyl linked oxadiazole-phenylhydrazone hybrids as potent antileishmanial agents” (Eur J Med Chem, 2017).

Experiments:
[1] = Selectivity index, ratio of IC50 for human THP1 cells to IC50 for promastigote form of Leishmania major JISH118 infected in human THP1 cells; format: toxicity, cell-based; conditions: read-out: Ratio IC50
In short: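 Selectivity index taken as the IC50 in THP-1 cells divided by the antileishmanial IC50 from infected THP-1 macrophages.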

THP-1 = assay: Cytotoxicity against human THP1 cells; format: cell-based
U-937 [2] = assay: Cytotoxicity against human U937 cells up to 50 uM; format: cell-based
Leishmania major [3] = assay: Antileishmanial activity against promastigote form of Leishmania major JISH118 infected in human THP1 cells by Giemsa staining; format: functional, cell-based; conditions: JISH118, THP-1
In short: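 THP-1 cells grown in RPMI-1640 with 1% L-glutamine and 10% HIFBS, seeded at 5.0 x 10^4 macrophages/well and made adherent with PMA for 3 days at 37 °C, 5% CO2. Infected with stationary-stage L. major promastigotes (cultured at 26°C in Schneider's medium) at macrophage:parasite 1:5, held at 34 °C for 48 h. Extracellular parasites washed out, compounds added at various concentrations. Activity from % infected cells versus untreated after methanol fixation and Giemsa staining; triplicate.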

U-937 [4] = assay: Cytotoxicity against human U937 cells; format: cell-based
Leishmania major [5] = assay: Potency index, ratio of pentamidine IC50 to test compound IC50 for promastigote form of Leishmania major JISH118 infected in human THP1 cells; format: functional

| SMILES | IC50 (Leishmania major [3]) [µM] | selectivity ratio [1] | IC50 (THP-1) [µM] | Activity (U-937 [2]) | IC50 (U-937 [4]) [µM] | Ratio IC50 (Leishmania major [5]) |
| --- | --- | --- | --- | --- | --- | --- |
| COc1ccccc1-c1nnc(-c2ccc(C(=O)N/N=C/c3ccccc3C)cc2)o1 | 34.1 |  |  | Non-Toxic |  |  |
| COc1ccc(/C=N/NC(=O)c2ccc(-c3nnc(-c4ccccc4OC)o3)cc2)cc1 | 74.2 |  |  | Non-Toxic |  |  |
| N=C(N)c1ccc(OCCCCCOc2ccc(C(=N)N)cc2)cc1 [PENTAMIDINE] |  | 1.1 | 7.7 |  | 6.02 |  |
| COc1ccccc1-c1nnc(-c2ccc(C(=O)N/N=C/c3ccc(C)cc3)cc2)o1 | 29.6 |  |  | Non-Toxic |  |  |
| COc1ccccc1-c1nnc(-c2ccc(C(=O)N/N=C/c3cccnc3)cc2)o1 | 46.5 | 3.6 | 167 | Non-Toxic |  |  |
| COc1ccccc1-c1nnc(-c2ccc(C(=O)N/N=C/c3ccccc3[N+](=O)[O-])cc2)o1 | 64.5 | 2.5 | 161 | Non-Toxic |  |  |
| COc1ccccc1-c1nnc(-c2ccc(C(=O)N/N=C/c3cccc(C)c3)cc2)o1 | 40.2 |  |  | Non-Toxic |  |  |
| COc1ccccc1-c1nnc(-c2ccc(C(=O)N/N=C/c3ccc(Cl)cc3)cc2)o1 | 34.1 |  |  | Non-Toxic |  |  |
| COc1ccccc1-c1nnc(-c2ccc(C(=O)N/N=C/c3cccc([N+](=O)[O-])c3)cc2)o1 | 74.2 | 1.6 | 119 | Non-Toxic |  |  |
| COc1ccccc1-c1nnc(-c2ccc(C(=O)N/N=C/c3ccc([N+](=O)[O-])cc3)cc2)o1 | 56.5 | 3.6 | 203 | Non-Toxic |  |  |
| COc1ccccc1-c1nnc(-c2ccc(C(=O)N/N=C/c3ccncc3)cc2)o1 | 38.5 | 4.5 | 173 | Non-Toxic |  |  |
| COc1cccc(/C=N/NC(=O)c2ccc(-c3nnc(-c4ccccc4OC)o3)cc2)c1 | 78.6 |  |  | Non-Toxic |  |  |
| COc1ccccc1-c1nnc(-c2ccc(C(=O)N/N=C/c3ccccc3Cl)cc2)o1 | 29.1 |  |  | Non-Toxic |  |  |

Second part, led by results:

| IC50 (Leishmania major [3]) [µM] | SMILES | selectivity ratio [1] | IC50 (THP-1) [µM] | Activity (U-937 [2]) | IC50 (U-937 [4]) [µM] | Ratio IC50 (Leishmania major [5]) |
| --- | --- | --- | --- | --- | --- | --- |
| 4.46 | COc1ccccc1-c1nnc(-c2ccc(C(=O)N/N=C/c3cc(O)ccc3O)cc2)o1 | 22.4 | 100 | Non-Toxic |  |  |
| 6.4 | COc1ccc(/C=N/NC(=O)c2ccc(-c3nnc(-c4ccccc4OC)o3)cc2)cc1O | 40.6 | 260 | Non-Toxic |  |  |
| 3.78 | COc1ccccc1-c1nnc(-c2ccc(C(=O)N/N=C/c3ccc(O)cc3O)cc2)o1 | 27.5 | 104 | Non-Toxic |  |  |
| 0.98 | COc1ccccc1-c1nnc(-c2ccc(C(=O)N/N=C/c3cc(O)c(O)cc3O)cc2)o1 | 5.5 | 5.4 |  | 7.46 |  |
| 1.4 | COc1ccccc1-c1nnc(-c2ccc(C(=O)N/N=C/c3cccc(O)c3O)cc2)o1 | 72.6 | 102 | Non-Toxic |  |  |
| 16.3 | COc1ccc(O)c(/C=N/NC(=O)c2ccc(-c3nnc(-c4ccccc4OC)o3)cc2)c1 | 18.6 | 303 | Non-Toxic |  |  |
| 5.12 | COc1ccccc1-c1nnc(-c2ccc(C(=O)N/N=C/c3ccc(Cl)cc3Cl)cc2)o1 | 15.4 | 78.8 |  | 75.6 |  |
| 6.6 | COc1ccc(/C=N/NC(=O)c2ccc(-c3nnc(-c4ccccc4OC)o3)cc2)c(O)c1 | 46.6 | 308 | Non-Toxic |  |  |
| 20.7 | COc1ccccc1-c1nnc(-c2ccc(C(=O)N/N=C/c3cccc(Cl)c3)cc2)o1 |  |  | Non-Toxic |  |  |
| 4.78 | COc1ccccc1-c1nnc(-c2ccc(C(=O)N/N=C/c3c(O)cc(O)cc3O)cc2)o1 | 2.6 | 12.4 |  | 15.2 |  |
| 7.45 | COc1ccccc1-c1nnc(-c2ccc(C(=O)N/N=C/c3ccc(O)cc3)cc2)o1 | 35 | 261 | Non-Toxic |  |  |
| 0.95 | COc1ccccc1-c1nnc(-c2ccc(C(=O)N/N=C/c3ccc(O)c(O)c3)cc2)o1 | 105 | 100 | Non-Toxic |  | 7 |
| 6.35 | COc1ccccc1-c1nnc(-c2ccc(C(=O)N/N=C/c3cccc(F)c3)cc2)o1 | 55.6 | 353 | Non-Toxic |  |  |
| 14.2 | COc1ccccc1-c1nnc(-c2ccc(C(=O)N/N=C/c3ccc(F)cc3)cc2)o1 | 30.1 | 427 | Non-Toxic |  |  |
| 4.14 | COc1ccccc1-c1nnc(-c2ccc(C(=O)N/N=C/c3ccccc3O)cc2)o1 | 50 | 207 | Non-Toxic |  |  |
| 5.18 | COc1ccccc1-c1nnc(-c2ccc(C(=O)N/N=C/c3ccccc3F)cc2)o1 | 60.4 | 313 | Non-Toxic |  |  |
| 18.1 | COc1ccccc1-c1nnc(-c2ccc(C(=O)N/N=C/c3cccc(O)c3)cc2)o1 | 22 | 398 | Non-Toxic |  |  |
| 9.06 | COc1ccccc1-c1nnc(-c2ccc(C(=O)N/N=C/c3ccccn3)cc2)o1 | 7.4 | 67 |  | 68.6 |  |
